Screening results from PubChem BioAssay.
Furin inh: blocks human furin protease activity; P09958; purified furin, fluorogenic substrate cleavage; inhibition, % at 20 µM or 30 µM; 0.061% of 220,000 active; AID 463115; in the data active means inhibition above about 25%
Arbovirus inh: blocks arbovirus infection; 0.37% of 200,000 active; inhibition, % at 10 µM; arbovirus infection cell-based antiviral screen; AID 1251; in the data active means inhibition above about 30%
p47phox inh: inhibitors of human p47phox binding; 0.53% of 220,000 active; p47phox/p22phox peptide binding, fluorescence polarization, 2 h; AID 1274; inhibition, % at 24.7 µM; P14598;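 active means inhibition above about 30%, limit read from the data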;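 further: 0% = p47phox with labelled peptide and 100% = labelled peptide alone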
ABCB1 inh: inhibitors of human ABCB1 transporter, ABCG2 counter-screen. inhibition, % at 6.6 µM. 0.067% of 190,000 active. AID 1326. P08183. CCRF-Adr cells, JC-1 efflux, flow cytometry; in the data active means inhibition above about 40%;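 further: 0% = vehicle and 100% = reference inhibitor; higher value means more JC-1 retained so stronger ABCB1 efflux block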
ABCG2 block: inhibitors of human ABCG2 transporter, ABCB1 counter-screen; inhibition, % at 6.6 µM; 0.1% of 190,000 active; Q9UNQ0; IgMXP3 cells, JC-1 efflux, flow cytometry;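 active means inhibition above 80%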;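 further: 0% = DMSO and 100% = nicardipine control wells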
Target sequence (Q9UNQ0 whole entry, looked up): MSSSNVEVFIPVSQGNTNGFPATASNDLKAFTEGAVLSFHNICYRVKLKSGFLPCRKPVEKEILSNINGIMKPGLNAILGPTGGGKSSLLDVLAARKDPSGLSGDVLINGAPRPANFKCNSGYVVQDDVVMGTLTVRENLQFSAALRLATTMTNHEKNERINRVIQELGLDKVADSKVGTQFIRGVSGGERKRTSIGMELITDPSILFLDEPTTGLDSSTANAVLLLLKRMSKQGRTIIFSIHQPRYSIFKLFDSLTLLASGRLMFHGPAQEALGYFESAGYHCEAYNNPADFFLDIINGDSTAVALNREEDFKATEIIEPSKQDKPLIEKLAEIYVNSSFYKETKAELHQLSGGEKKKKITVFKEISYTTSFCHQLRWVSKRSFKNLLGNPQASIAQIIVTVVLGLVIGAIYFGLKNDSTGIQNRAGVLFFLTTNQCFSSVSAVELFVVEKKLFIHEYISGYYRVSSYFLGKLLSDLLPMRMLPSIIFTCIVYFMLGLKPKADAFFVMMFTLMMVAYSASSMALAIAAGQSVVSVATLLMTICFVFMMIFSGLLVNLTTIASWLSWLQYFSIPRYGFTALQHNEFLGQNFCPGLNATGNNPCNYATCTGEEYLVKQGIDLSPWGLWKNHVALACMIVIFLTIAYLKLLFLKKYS
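Assay system – ABCG2 IgMXP3 and barcoded ABCB1 CCRF-Adr cell mix · Input – 3 million cells/mL in well · Reagent – JC-1 fluorescent substrate · Compound – single test compound dose, 6.6 µM final · Timing – 10 min exposure at 25 °C with rotation, no wash · Detection – flow cytometry of retained JC-1 fluorescence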
HSV augment: HSV replication enhancement; HSV replication augmentation in cells, fold increase; maximum fold increase; 0.005% of 220,000 active; AID 1956; in the data active means maximum fold increase above about 1.5; inconclusive means no clear call, values can overlap the other calls; tested in PC3 cells
* hit, by the source's call; i = inactive; ? = inconclusive; / = not tested or not shown. The list is not random: actives were taken first. Their share in the collection is about 0.95%.

SMILES | Furin inh | Arbovirus inh | p47phox inh | ABCB1 inh | ABCG2 block | HSV augment
Cn1c(=O)c2[nH]c(-c3ccc(S(=O)(=O)O)cc3)nc2n(C)c1=O | / | / | / | / | / | i
O=C(Nc1nc2ccccc2s1)c1ccc(OCC2CCCO2)cc1 (stereo not drawn) | -16.8 | 30.8* | -35.0 | -0.3 | -0.5 | i
Cc1ccc(S(=O)(=O)N2CCC(C(=O)NNC(=O)c3ccncc3)CC2)cc1 | -16.3 | 6.1 | 2.7 | 0.2 | 17.9 | i
COCCn1c(-c2ccc(Cl)cc2)nc2c(c(=O)c3ccccc3n2C)c1=O | -17.1 | -5.3 | -7.5 | 2.2 | 6.9 | i
Cc1nc2cc(C(=O)O)ccc2n1-c1ccccc1 | -2.4 | 2.9 | 4.2 | 0.7 | 8.8 | i
O=C(c1cc2nc(-c3cccs3)cc(C(F)(F)F)n2n1)N1CCCc2ccccc21 | -7.2 | 8.4 | -19.5 | 20.4 | 100.2* | i
Cc1cccc(/N=C/C2=C(O)CC(C)(C)CC2=O)n1 | 45.7* | / | -4.9 | / | / | i
CC(C)(C)N1OC2CC1c1nc3ccccc3n1C2 (stereo not drawn) | -27.8 | / | 50.4* | / | / | i
CCN(CC)C(=O)CSC1=N/C(=C/c2ccco2)C(=O)N1c1ccc(OC)c(Cl)c1 | -9.9 | 36.5* | -40.4 | -0.4 | -2.0 | i
O=Cc1cn(-c2ccccc2)nc1-c1cc2cc(O)ccc2oc1=O | 3.8 | 33.2* | -65.2 | 0.3 | 4.7 | i
Cc1cc(N=CC2=C(O)CC(C)(C)CC2=O)no1 | 45.7* | 5.2 | -8.3 | -0.1 | 1.1 | i
CCOC(=O)c1c(-c2ccccc2)csc1NC(=O)c1nn(CC)cc1Br | -5.2 | 25.3 | -23.6 | 0.5 | 5.4 | i
Cc1csc(NC(=O)C2COc3ccccc3O2)n1 (stereo not drawn) | 6.3 | -6.1 | -4.8 | 2.9 | 29.8 | i
CCOC(=O)c1cc(NC(=O)Nc2ccc(Br)cc2)c(C)nc1C | -11.2 | -10.3 | -2.6 | -0.6 | -0.7 | i
CC(=O)c1ccc(N2Cc3ccccc3C2=NC(=O)c2cccs2)cc1 | -21.4 | -4.9 | 38.0* | 0.4 | 1.1 | i
N#CC(=C=[N-])c1nc2ccccc2nc1-[n+]1cccc(NC(=O)c2cccs2)c1 | -15.5 | / | 48.5* | / | / | i
CN(C)N1C(N)=C(C#N)C(c2cccnc2)C2=C1CCCC2=O (stereo not drawn) | -11.6 | 2.4 | 0.0 | 0.1 | 1.2 | i
FC(F)(F)c1ccc(Oc2ccc3ccccc3c2Br)nc1 | -6.7 | 34.6* | -16.4 | -0.3 | -0.3 | i
Cc1oc(-c2ccc(Cl)cc2)nc1CN1CCC(C(=O)N2CCc3ccccc3C2)CC1 | -13.4 | -26.6 | 45.1* | -0.7 | -1.0 | /
Cc1ccc(NC(=O)/C(=C/C=C/c2ccccc2)NC(=O)c2ccccc2)cc1 | 3.4 | 30.4* | -17.6 | 0.1 | 1.5 | i
Cc1nn(Cc2ccccc2)c(=O)c2nn(-c3ccc(Cl)cc3)c(C)c12 | -9.0 | 4.6 | 1.9 | 1.6 | 10.4 | i
COc1ccc(Cc2nc(C(=O)Nc3ccc(OC)cc3)cs2)cc1 | -17.9 | -11.8 | -1.2 | 0.1 | 1.1 | i
COc1ccc(C)cc1NC(=O)COC(=O)c1c(C)noc1C | -11.9 | -3.8 | 4.0 | 0.5 | 2.1 | i
O=C(O)c1ccccc1Sc1c([N+](=O)[O-])cc(C(F)(F)F)cc1[N+](=O)[O-] | -12.9 | 30.9* | -3.0 | -0.3 | -0.7 | i
O=C(/C=C/c1ccncc1)c1ccc(NC(=O)c2ccccc2F)cc1 | -17.3 | -44.5 | 30.0* | 0.1 | -0.2 | i
SMILES | Furin inh | Arbovirus inh | p47phox inh | ABCB1 inh | ABCG2 block | HSV augment
Cc1cc(C)c2c(=O)[nH]c(SCC(=O)c3ccc(C)c(C)c3)nc2n1 | -37.5 | 34.9* | 3.3 | 0.8 | 2.8 | i
Cc1ccc(P(=O)(O)c2ccc(C)cc2)cc1 | -24.7 | 3.6 | 64.5* | 0.2 | 2.0 | i
O=C(c1ccc(CNc2c(N3CCCC3)c(=O)c2=O)cc1)N1CCN(C2CCCCC2)CC1 | -8.6 | 7.9 | 34.8* | 0.5 | 11.8 | /
CCCCCCCCOC(=O)c1c(CSC(=N)N)n(C)c2cc(Br)c(OC(C)=O)cc12 | -11.6 | / | 87.5* | / | / | i
Cc1ccc(NC(=O)c2ccc([N+](=O)[O-])cc2Cl)nc1 | -29.7 | -1.0 | -12.0 | 2.1 | 14.1 | i
CCOC(=O)C1=C(O)c2ccccc2C(=O)/C1=C\c1ccc(CC)cc1 | -9.3 | -19.3 | 56.4* | 2.5 | 4.8 | ?
O=C(COc1ccc(Cl)cc1)NCc1ccncc1 | -17.7 | -6.3 | 2.2 | -0.4 | 0.1 | i
COc1cc(NC(=O)CCCC(=O)OCC(F)(F)C(F)F)nc(OC)n1 | -20.0 | 106.0* | -12.1 | 0.1 | 1.7 | i
CCSc1nnc(NC(=O)CSc2nnc(Cc3cccn3C)n2-c2ccc(F)cc2)s1 | -21.5 | 33.2* | -18.0 | -0.4 | 1.6 | /
O=C(COc1cc(O)c2c(=O)cc(-c3ccccc3)oc2c1)c1ccccc1 | -5.1 | -2.4 | -9.3 | 0.7 | 1.8 | i
CC(C)Sc1nsc2nc(=O)c(/C=C3\C=Nc4ccccc43)c(N)n12 | -18.1 | 33.9* | -14.2 | -1.1 | -2.5 | i
COc1cc(/C=C(\C#N)c2nc3ccc(C)cc3[nH]2)cc([N+](=O)[O-])c1O | 2.4 | 44.2* | -78.1 | -0.8 | -1.4 | i
CC(C)(C)c1ccc(-c2nnc(N)o2)cc1 | -17.8 | / | -10.2 | / | / | i
CC(=O)c1sc(-c2ccc(F)cc2F)nc1C | -30.5 | / | 2.5 | / | / | i
CCNC(=O)C1CC(=O)N(Cc2ccc3c(c2)OCO3)C(=Nc2ccc(F)cc2)S1 (stereo not drawn) | 32.2* | -5.1 | -8.6 | 1.0 | 1.5 | i
CCOC(=O)c1sc2cc([N+](=O)[O-])cc(SCC(=O)OC)c2c1N | -2.3 | -1.6 | -17.9 | 2.8 | 40.1 | i
Cc1noc(C)c1C(=O)OCC(=O)Nc1cc(Cl)ccc1Oc1ccccc1 | -18.2 | 47.3* | -22.9 | 1.2 | 5.7 | i
Cc1cc(C)nc(Sc2ncnc(N)c2[N+](=O)[O-])n1 | -16.5 | -9.9 | 2.2 | 0.8 | 9.0 | i
CCN1CCc2c(sc3c2c(NCc2ccco2)nc2nnnn23)C1 | -16.8 | 32.5* | -10.8 | -0.3 | 0.5 | i
CCOc1cc(CC(=O)N[C@@H](CC(C)C)c2ccccc2N2CCCCC2)ccc1C(=O)O | / | -7.5 | 1.4 | / | 0.8 | i
CC(C)(C)N/N=C1\CC(c2ccccc2)Oc2ccccc21 (stereo not drawn) | -13.5 | 6.4 | -14.7 | 0.6 | 13.3 | i
COC(=O)Cc1[nH]nc2c1C(c1ccc(O)c(OC)c1)C(C#N)=C(N)O2 (stereo not drawn) | -24.9 | / | -15.2 | / | / | i
CCCC1=NN2C(=N)/C(=C\c3ccc(SCc4ccco4)o3)C(=O)N=C2S1 | -14.6 | 31.9* | -176.9 | -1.5 | -8.8 | ?
O=C1c2ccccc2-c2nnc(-c3ccc(F)cc3)cc21 | -16.4 | -18.1 | 45.8* | 0.2 | 3.9 | i
